# Data from article PMC4000071 (Journal of Toxicologic Pathology, 2014).
# Where two headings read alike, the source gives them in different places.
# What was measured:
# [1] = tested on: mitochondrial oxidative phosphorylation; assay: mitochondrial oxidative phosphorylation inhibition; assay type: biochemical; details: unpublished data
# [2] = cited from earlier work
# beagle dogs = assay: 1-month; assay type: in vivo
# rat [3] = assay: rat 1- and 3-month repeat dose toxicity; assay type: in vivo
# phospholipidosis (PLD) = assay: in vitro PLD screen; assay type: cell-based; details: read-out: EC50 (phospholipogenic, in vitro); in vitro PLD screen; unpublished data
# adrenergic α1A receptor = target: T1, adrenergic α1A receptor (Homo sapiens, UniProt P35348); assay: secondary pharmacology screens, α1A; assay type: biochemical; details: 10 µM
# T1 sequence (P35348 1-466): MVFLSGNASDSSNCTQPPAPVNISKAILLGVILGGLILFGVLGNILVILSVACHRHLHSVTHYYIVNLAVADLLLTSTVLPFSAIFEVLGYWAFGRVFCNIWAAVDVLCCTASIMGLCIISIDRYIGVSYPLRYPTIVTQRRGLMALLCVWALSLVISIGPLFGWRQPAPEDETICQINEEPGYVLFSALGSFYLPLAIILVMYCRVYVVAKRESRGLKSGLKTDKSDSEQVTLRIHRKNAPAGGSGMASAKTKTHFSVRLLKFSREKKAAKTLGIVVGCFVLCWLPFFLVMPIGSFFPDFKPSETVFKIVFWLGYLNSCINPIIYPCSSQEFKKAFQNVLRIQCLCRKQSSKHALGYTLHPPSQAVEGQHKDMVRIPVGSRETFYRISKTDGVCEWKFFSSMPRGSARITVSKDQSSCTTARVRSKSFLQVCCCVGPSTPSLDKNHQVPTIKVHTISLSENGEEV
# brain 5-HT1B receptors [4] = details: cited from earlier work
# [5] = 3-month toxicity study, toxicokinetics; assay type: in vivo, beagle dogs; details: 30 mg/kg/day
# Summary of the method: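 Dogs received 7, 15 or 30 mg/kg/day by oral gavage for 3 months. Serial blood was drawn on Days 1, 23, 56 and 91, pre-dose and from 0.5 to 24 h post-dose. One decedent was sampled on Day 86 before euthanasia. Plasma drug was measured and tmax, Cmax, AUC and t1/2 were derived.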
# brain 5-HT1B receptors [6] = details: non-human primates; cited from earlier work
# dog pharmacokinetics = assay type: in vivo
# rat [7] = assay: 14-day rat study; assay type: in vivo; details: 14-day study, unpublished data
# adrenergic α1B receptor = target: T2, adrenergic α1B receptor (Homo sapiens, UniProt P35368); assay: secondary pharmacology screens, α1B; assay type: biochemical; details: 10 µM
# T2 sequence (P35368 1-520): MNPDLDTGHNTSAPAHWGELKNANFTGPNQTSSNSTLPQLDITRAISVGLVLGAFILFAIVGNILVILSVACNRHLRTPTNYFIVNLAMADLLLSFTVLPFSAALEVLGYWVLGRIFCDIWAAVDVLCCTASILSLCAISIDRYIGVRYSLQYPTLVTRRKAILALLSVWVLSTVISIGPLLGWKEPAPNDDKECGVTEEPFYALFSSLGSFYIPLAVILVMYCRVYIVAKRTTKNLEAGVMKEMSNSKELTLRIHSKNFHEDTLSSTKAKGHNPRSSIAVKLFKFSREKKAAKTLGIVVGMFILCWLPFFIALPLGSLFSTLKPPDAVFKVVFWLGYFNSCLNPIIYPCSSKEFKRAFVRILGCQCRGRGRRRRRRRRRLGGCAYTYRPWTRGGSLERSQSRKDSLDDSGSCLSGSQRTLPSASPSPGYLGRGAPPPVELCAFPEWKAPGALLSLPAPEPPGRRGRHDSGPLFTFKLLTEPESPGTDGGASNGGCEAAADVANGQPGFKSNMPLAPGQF
# [8] = target: human 5-hydroxytryptamine 1B (serotonin, or 5-HT1B) receptor; details: antagonist; cited from earlier work
# guinea pig = details: 0.6 µmol/kg. p.o.; cited from earlier work
# [9] = rat systemic and brain exposure; assay type: in vivo; details: 25 mg/kg/day (NOEL for neuropathology), unpublished results
smiles,measurement,setting,value
"COc1cc2c(c(N3CCN(C)CC3)c1)O[C@@H](C(=O)Nc1ccc(N3CCOCC3)cc1)CC2 [AZD3783, (2R)-6-methoxy-8-(4-methylpiperazin-1-yl)-N-(4-morpholin-4-ylphenyl) chromane-2-carboxamide]",inhibition of mitochondrial oxidative phosphorylation,[1],not a direct inhibitor
same,blood brain barrier crossing,[2],readily crosses the blood brain barrier
same,brain microscopic findings,"beagle dogs; 2.3 mg/kg/day, 4 weeks",No treatment-related microscopic change in the brain
same,"brain microscopic findings, other three dogs","beagle dogs; 47 mg/kg/day, 4 weeks",minimal to moderate foamy cytoplasmic vacuolation of neurons
same,mortality,"beagle dogs; a male in the 47 mg/kg/day group, severe clinical signs",euthanized on Day 20
same,"brain microscopic findings, decedant","beagle dogs; male, 47 mg/kg/day, euthanized Day 20","neuronal degeneration and necrosis microscopically, accompanied by minimal gliosis in the medulla oblongata"
same,brain microscopic findings,"beagle dogs; two dogs, 14 mg/kg/day, 4 weeks","minimal granular, yellowish pigmentation in the cytoplasm of neurons in the medulla oblongata"
same,PLD,rat [3],caused generalized PLD
same,nervous tissue pathology,"rat [3]; 1 month, 126 mg/kg/day",minimal neuronal vacuolation in the DRG and brain stem
same,"nervous tissue pathology (DRG, brain stem, spinal cord)","rat [3]; 3 months, 100 mg/kg/day, unpublished results",minimal to slight neuronal vacuolation with eosinophilic deposits
same,EC50,phospholipidosis (PLD),164 µM
same,activity at adrenergic α1A receptor,adrenergic α1A receptor,antagonist
same,binding to brain 5-HT1B receptors (PET),brain 5-HT1B receptors [4]; human subjects,bind dose-dependently
same,receptor occupancy in brain region,"brain 5-HT1B receptors [4]; man, 5 mg dose",50%
same,plasma concentration,"[5]; decedent female, prior to euthanasia on Day 86",17 µM
same,exposure relative to predicted therapeutic exposure,"[5]; dog, 3-month study",350 fold
same,binding to brain 5-HT1B receptors (PET),brain 5-HT1B receptors [6],bind dose-dependently
same,steady state volume of distribution,dog pharmacokinetics,4.3 L/kg
same,plasma clearance,dog pharmacokinetics; after IV dosing,18 mL/min/kg
same,F (oral),dog pharmacokinetics; oral dosing,58%
same,PLD in tissues,rat [7],dose-dependent PLD in a limited number of tissues
same,activity at adrenergic α1B receptor,adrenergic α1B receptor,antagonist
same,Ki,[8],0.0125 µM
same,anxiolytic and anti-depressant efficacy,guinea pig,elicit effects indicative of anxiolytic and anti-depressant efficacy
same,extracellular serotonin in the brain,guinea pig,increase extracellular serotonin in the brain
same,AUC,[9],84 µM·h
